Like-named read-outs stand apart in the source and are kept apart here. Values belong to the compound of their own block, whether it stands above or below them.
Columns and labels:
ClpP [1] = target: T1, ClpP (Homo sapiens, UniProt Q16740); assay: Thermal shift assay; type: binding; conditions: MDA-MB-468 lysates; for ClpP binding/stabilization by TSA (comparison in words): heated at 67 °C, WB
Procedure, shortened: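 Test compound at increasing concentrations added to 10 μg MDA-MB-468 lysate, 15 min at 23 °C. Heated 67 °C for 3 min, precipitated 3 min at 23 °C, spun 14,000 rpm, 20 min, 4 °C. Soluble ClpP detected by anti-ClpP immunoblot against unheated and no-compound controls; quantified as mean ± SD of two independent experiments.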

cancer cells = conditions: cited from earlier work
[2] = system: ONC212-resistant MDA-MB-468 cells; assay: Viability assay; type: cell-based, human; conditions: for IC50: read-out: IC50 (viability); for increase in the IC50 value, resistant vs wild-type cells: ONC212-resistant vs wild-type MDA-MB-468, 72 h
Procedure, shortened: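 Resistant MDA-MB-468 line selected by continuous 50 nM reference ClpP agonist, medium changed every 3 days. Cells expanded drug-free and re-exposed over several cycles until growth exceeded death. Wild-type and resistant cells seeded at 5,000 per well, quadruplicate, and dosed 72 h. AlamarBlue read after 3 h, normalized to vehicle; mean ± SD, three independent experiments.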

BT-474 cells = assay: Viability assay; type: cell-based, human; conditions: BT-474, 72 h; for IC50: read-out: IC50 (viability)
Procedure, shortened: (§1)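 Cells (DMEM/F12 + GlutaMax, 10% FBS, 1% pen-strep) seeded at 5,000 per well 24 h before dosing, in quadruplicate. Medium replaced with test compound-containing medium for 72 h. Viability read after 3 h AlamarBlue incubation by colorimetric change, normalized to vehicle control. IC50 from curves; mean ± SD of three independent experiments.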

MDA-MB-468 cells [3] = assay: Seahorse mitochondrial respiration assay; type: cell-based, human; conditions: 50 nM for 12, 24 and 48 h
Procedure, shortened: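 Cells were plated at 250,000 per well and treated for 12, 24 or 48 h. One hour before reading, medium was changed to XF DMEM (1 mM pyruvate, 2 mM glutamine, 10 mM glucose, pH 7.4). The Mito Stress Test used final 1 μM oligomycin, 1 μM FCCP and 0.5 μM antimycin A. OCR was read at baseline and after sequential oligomycin, FCCP and rotenone additions.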

SK-BR-3 cells = assay: Viability assay; type: cell-based, human; conditions: SK-BR-3, 72 h; for IC50: read-out: IC50 (viability)
Procedure, shortened: as §1

ClpP [4] = target: T1, ClpP; assay: Thermal shift assay; type: cell-based; conditions: MDA-MB-468 cells treated 30 min
Procedure, shortened: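 MDA-MB-468 cells seeded at 1 million per well the day before, then exposed to test compound for 30 min at 37 °C. Washed in PBS, scraped into PBS with […] inhibitors, heated 67 °C for 3 min, lysed by freeze–thaw, spun 14,000 rpm 20 min at 4 °C. Soluble ClpP immunoblotted; normalized quantification, mean ± SD of two independent experiments.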

MDA-MB-468 cells [5] = assay: Western blot analysis of apoptosis markers; type: cell-based, human; conditions: 1 μM, 72 h
Procedure, shortened: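 MDA-MB-468 cells exposed to vehicle or 1 μM test compound for 72 h. Lysates probed by immunoblot for apoptosis markers including caspase-3. Blots representative of two independent experiments.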

MCF-7 cells = assay: Viability assay; type: cell-based, human; conditions: for IC50: read-out: IC50 (viability)
Procedure, shortened: as §1

MDA-MB-468 cells [6] = assay: Flow-cytometry-based apoptosis detection; type: cell-based, human; conditions: 1 μM, 72 h
Procedure, shortened: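 MDA-MB-468 cells given DMSO or 1 μM test compound for 72 h at 37 °C, 5% CO2. Washed twice in FACS buffer (50 mM PBS, 2 mM EDTA, 2% FBS), stained with fixable viability dye eFluor 780 for 30 min at 4 °C, washed, then analysed by flow cytometry for dead-cell labelling.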

MDA-MB-468 cells [7] = assay: Viability assay; type: cell-based, human; conditions: for IC50: read-out: IC50 (viability)
Procedure, shortened: as §1

[8] = Mouse pharmacokinetic study; type: in vivo; conditions: Swiss albino mice, single IP administration, 50 mg/kg
Procedure, shortened: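 Three male Swiss Albino mice received a single intraperitoneal dose in 100% v/v normal saline. About 60 μL of blood was drawn at 0.5, 2 and 8 h. Plasma was stored at −70 °C until a fit-for-purpose LC-MS/MS assay. Concentrations are the average of the 3 mice, with ± SEM.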

[9] = target: purified human ClpP (hClpP) (Homo sapiens, UniProt Q16740); assay: Differential scanning fluorimetry; type: binding; conditions: vs DMSO
purified human ClpP (hClpP), sequence (Q16740 57-277): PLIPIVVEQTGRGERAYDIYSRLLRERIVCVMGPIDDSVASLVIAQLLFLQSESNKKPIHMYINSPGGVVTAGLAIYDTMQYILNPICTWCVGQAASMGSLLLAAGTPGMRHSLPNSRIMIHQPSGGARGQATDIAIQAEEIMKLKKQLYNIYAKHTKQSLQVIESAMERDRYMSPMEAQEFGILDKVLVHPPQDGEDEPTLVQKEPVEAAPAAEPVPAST
Procedure, shortened: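 Human ClpP lacking mitochondrial sequence, expressed in E. coli BL21(DE3) as N-terminal 2x(His6-thrombin)-SUMO-TEV fusion (1 mM IPTG, 4 h, 37 °C), cobalt-resin purified. Protein at 0.5 mg/mL final in 25 mM Tris-HCl pH 7.5 with SYPRO Orange; held 25 °C 2 min, ramped 25–95 °C at 0.05 °C/s. ΔTm versus DMSO; mean ± SD, four independent experiments.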

MDA-MB-231 cells = assay: Viability assay; type: cell-based, human; conditions: MDA-MB-231, 72 h; for IC50: read-out: IC50 (viability)
Procedure, shortened: as §1

DAP13 = DAP13 degradation assay; type: cell-based, human; conditions: 24 h, MDA-MB-468 cells; for DAP13 degraded: 25 nM; for DAP13 degradation at high concentrations: 100, 150 and 200 nM

T1 sequence (Q16740 57-277): as above

SMILES: CN(C)CCCCCc1cc(C(F)(F)F)ccc1CN1C(=O)C2=C(CCN(Cc3cccc(C#N)c3)C2)N2CCN=C12 [Compound 7, 3-((4-(2-(5-(Dimethylamino)pentyl)-4-(trifluoromethyl)-benzyl)-5-oxo-1,2,4,5,8,9-hexahydroimidazo[1,2-a]pyrido[3,4-e]pyrimidin-7(6H)-yl)methyl)benzonitrile]
ClpP binding/stabilization by TSA (comparison in words) (ClpP [1]): recovered to the same level as that of compound 2

SMILES: NCCCCCc1cc(C(F)(F)F)ccc1CN1C(=O)C2=C(CCN(Cc3ccccc3)C2)N2CCN=C12 [Compound 1, 4-(2-(5-Aminopentyl)-4-(trifluoromethyl)benzyl)-7-benzyl-2,4,6,7,8,9-hexahydroimidazo[1,2-a]pyrido[3,4-e]pyrimidin-5(1H)-one]
ClpP binding/stabilization by TSA (comparison in words) (ClpP [1]): marginally improved binding to ClpP compared to ONC212

improvement in ClpP binding compared to ONC212 and compound 1 (ClpP [1]; TSA): approximately 2 fold
SMILES: N#Cc1cccc(CN2CCC3=C(C2)C(=O)N(Cc2ccc(C(F)(F)F)cc2CCCCCN)C2=NCCN23)c1 [Compound 2, 3-((4-(2-(5-Aminopentyl)-4-(trifluoromethyl)benzyl)-5-oxo-1,2,4,5,8,9-hexahydroimidazo[1,2-a]pyrido[3,4-e]pyrimidin-7(6H)-yl)methyl)benzonitrile]

ClpP binding/stabilization by TSA (comparison in words) (ClpP [1]): much reduced binding to ClpP
SMILES: CC(=O)NCCCCCc1cc(C(F)(F)F)ccc1CN1C(=O)C2=C(CCN(Cc3cccc(C#N)c3)C2)N2CCN=C12 [Compound 6, N-(5-(2-((7-(3-Cyanobenzyl)-5-oxo-1,2,6,7,8,9-hexahydroimidazo[1,2-a]pyrido[3,4-e]pyrimidin-4(5H)-yl)-methyl)-5-(trifluoromethyl)phenyl)pentyl)acetamide]

SMILES: CC(=O)NCCOc1cc(C(F)(F)F)ccc1CN1C(=O)C2=C(CCN(Cc3cccc(C#N)c3)C2)N2CCN=C12 [Compound 10, N-(2-(2-((7-(3-Cyanobenzyl)-5-oxo-1,2,6,7,8,9-hexahydroimidazo[1,2-a]pyrido[3,4-e]pyrimidin-4(5H)-yl)-methyl)-5-(trifluoromethyl)phenoxy)ethyl)acetamide]
ClpP binding/stabilization by TSA (comparison in words) (ClpP [1]): decreased ClpP binding compared to 9 but similar to ONC212

SMILES: Cc1ccccc1CN1C(=O)C2=C(CCN(Cc3ccccc3)C2)N2CCN=C12 [ONC201]
concentrations required to significantly affect cancer cell survival (cancer cells): micromolar range

SMILES: N#Cc1cccc(CN2CCC3=C(C2)C(=O)N(Cc2ccc(C(F)(F)F)cc2OCCN)C2=NCCN23)c1 [Compound 9, 3-((4-(2-(2-Aminoethoxy)-4-(trifluoromethyl)benzyl)-5-oxo-1,2,4,5,8,9-hexahydroimidazo[1,2-a]pyrido[3,4-e]pyrimidin-7(6H)-yl)methyl)benzonitrile]
IC50 ([2]; Homo sapiens, MDA-MB-468, 72 h): 27.7 nM | increase in the IC50 value, resistant vs wild-type cells [2]: 2.6 fold | fold improvement of IC50 vs ONC212 (BT-474 cells): approximately 4 fold | IC50 (BT-474 cells; Homo sapiens): 8 nM | effect on basal respiration, ATP generation and maximal respiration (MDA-MB-468 cells [3]): reduced basal respiration, ATP generation and maximal respiration at all time points tested | IC50 (SK-BR-3 cells; Homo sapiens): 11.5 nM | fold improvement of IC50 vs ONC212 (SK-BR-3 cells): approximately 10 fold | concentration at which ClpP was stabilized (TSA in live cells) (ClpP [4]): 0.08 µM | concentration at which ClpP was stabilized (TSA) (ClpP [1]): 0.313 µM | ClpP binding/stabilization by TSA (comparison in words) (ClpP [1]): superior stabilization of ClpP | cleaved caspase 3 and cleaved PARP levels (MDA-MB-468 cells [5]): increased the cleaved caspase 3 and cleaved PARP levels | protein levels of full-length caspase 3 and PARP (MDA-MB-468 cells [5]): reduction | IC50 (MCF-7 cells; Homo sapiens, MCF7, 72 h): 7 nM | fold improvement of IC50 vs ONC212 (MCF-7 cells; MCF-7, 72 h): approximately 9 fold | late-stage apoptosis (eFluor 780) (MDA-MB-468 cells [6]): effectively induced late-stage apoptosis | IC50 (MDA-MB-468 cells [7]; Homo sapiens, MDA-MB-468, 72 h): 10.6 nM | fold improvement of IC50 vs ONC212 (MDA-MB-468 cells [7]; MDA-MB-468, 72 h): approximately 3.5 fold | bioavailability (plasma concentrations) [8]: bioavailable in mice via IP injection | tolerability [8]: well tolerated | thermal shift of purified hClpP (DSF) [9]: very significant thermal shift | IC50 (MDA-MB-231 cells; Homo sapiens): 13.9 nM | fold improvement of IC50 vs ONC212 (MDA-MB-231 cells): approximately 3.5 fold | DAP13 degraded (DAP13): more than 50% | DAP13 degradation at high concentrations (DAP13): degraded DAP13

SMILES: CNC(=O)CN(C)CCCCCc1cc(C(F)(F)F)ccc1CN1C(=O)C2=C(CCN(Cc3cccc(C#N)c3)C2)N2CCN=C12 [Compound 8, 2-((5-(2-((7-(3-Cyanobenzyl)-5-oxo-1,2,6,7,8,9-hexahydroimidazo[1,2-a]pyrido[3,4-e]pyrimidin-4(5H)-yl)-methyl)-5-(trifluoromethyl)phenyl)pentyl)(methyl)amino)-N-methylacetamide]
ClpP binding/stabilization by TSA (comparison in words) (ClpP [1]): recovered to the same level as that of compound 2

increase in the IC50 value, resistant vs wild-type cells [2]: approximately 10 fold | IC50 ([2]; ONC212-resistant MDA-MB-468, 72 h): 351 nM | IC50 (BT-474 cells): 32.7 nM | IC50 (SK-BR-3 cells): 115 nM | concentration at which ClpP was stabilized (TSA in live cells) (ClpP [4]): 0.63 µM | concentration at which ClpP was stabilized (TSA) (ClpP [1]): ≥ 2.5 µM | IC50 (MCF-7 cells; MCF-7, 72 h): 63.7 nM | IC50 (MDA-MB-468 cells [7]; MDA-MB-468 (wild-type), 72 h): 35.2 nM | thermal shift of purified hClpP (DSF) [9]: very significant thermal shift | IC50 (MDA-MB-231 cells): 50.5 nM
SMILES: O=C1C2=C(CCN(Cc3ccccc3)C2)N2CCN=C2N1Cc1ccc(C(F)(F)F)cc1 [ONC212, reference compound]
effect on basal respiration, ATP generation and maximal respiration (MDA-MB-468 cells [3]): significantly affected these mitochondrial functions only at 48 h | protein levels of full-length caspase 3 and PARP (MDA-MB-468 cells [5]): reduction | late-stage apoptosis (eFluor 780) (MDA-MB-468 cells [6]): effectively induced late-stage apoptosis | DAP13 degraded (DAP13): did not significantly degrade DAP13 | DAP13 degradation at high concentrations (DAP13): degraded DAP13

ClpP binding/stabilization by TSA (comparison in words) (ClpP [1]): weaker ClpP binding
SMILES: NCCCCCc1cc(F)ccc1CN1C(=O)C2=C(CCN(Cc3ccccc3)C2)N2CCN=C12 [Compound 3, 4-(2-(5-Aminopentyl)-4-fluorobenzyl)-7-benzyl-2,4,6,7,8,9-hexahydroimidazo[1,2-a]pyrido[3,4-e]pyrimidin-5(1H)-one]

ClpP binding/stabilization by TSA (comparison in words) (ClpP [1]): much reduced binding to ClpP
SMILES: CC(=O)NCCCCCc1cc(C(F)(F)F)ccc1CN1C(=O)C2=C(CCN(Cc3ccccc3)C2)N2CCN=C12 [Compound 5, N-(5-(2-((7-Benzyl-5-oxo-1,2,6,7,8,9-hexahydroimidazo[1,2-a]pyrido[3,4-e]pyrimidin-4(5H)-yl)methyl)-5-(trifluoromethyl)-phenyl)pentyl)acetamide]

Source: article PMC12700136 (Journal of medicinal chemistry, 2025)
